Results from PubChem BioAssay.
The source made the active and inactive calls.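 How the source made its calls, unless noted: active means viability loss from added drug above about 55%, and viability with drug at most 40%, in both replicates (limit read from the data, passing the limit was not always enough); inconclusive means both conditions met in only one replicate; inactive means neither replicate meets both conditions.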

Columns and labels:
[1] = HUVEC growth inhibition – cell-based, human, primary screen (AID 575;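 active means viability at or below 30% in both replicate assays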;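 further: 100% = median of untreated cell wells with 0.1% DMSO on each plate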); conditions: HUVEC proliferation, CellTiter-Glo luminescence, 72 h; at 10 µM; stronger effect = lower value
In short: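 Test system: HUVEC primary cells. Quantity: 1250 endothelial cells in each well. Dosing: single-point 10 µM, DMSO 0.1% final. Incubation: 72 h treatment at 37 °C. Measured by: CTG luminescence. Control set: DMSO cell controls and MePR drug controls. Plate: collagen-coated 384-well format.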

[2] = H69AR cell proliferation blockers – human, duplicate replicates, primary screen (AID 580;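 active means viability at or under a set limit in both replicates, limit being median viability minus 3 SD, cut at about 48% in these data, passing the limit was not always enough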;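 further: 100% = mean luminescence of untreated wells and 0% = no signal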); conditions: H69AR lung tumor cells viability, ATP luminescence, 72 h; at 10 µM; stronger effect = lower value
[3] = MRP1 drug-resistance reversers in H69AR cells – cell-based, doxorubicin co-treatment, pilot screen (AID 601); conditions: CellTiter-Glo, 72 h, at 10 µM; for differential viability (reversal): stronger effect = higher value
[4] = yeast transport mutant growth inhibition pilot in 384-well plates, post-Golgi transport modulator project (AID 636; in the data active means inhibition above about 31%); conditions: absorbance 615 nm, about 18 h, stronger effect = higher value
[5] = growth suppression of yeast trafficking mutant, preliminary HTS, modulators of trafficking downstream of Golgi apparatus project, 1536-format plate, OD 615 nm (AID 637; in the data active means inhibition above about 30%); conditions: yeast transport mutant growth, absorbance 615 nm, 18 h; stronger effect = higher value
[6] = H69AR cells + 2 uM doxorubicin, measured here: viability with 2 uM doxorubicin, stronger effect = lower value
[7] = H69AR cells, compound alone cytotoxicity

| SMILES | viability [1] | viability [2] | differential viability (reversal) ([3]; H69AR cells + 2 uM doxorubicin) | viability [3, 6] | viability [3, 7] | inhibition [4] | inhibition [5] |
| --- | --- | --- | --- | --- | --- | --- | --- |
| CCC(=O)c1ccc(OCC(=O)N2CCc3cc(OC)c(OC)cc3C2)cc1 | 101% (inactive) | 82.9% (inactive) | -11.2% (inactive) | 94.1% | 82.9% | -2.34% (inactive) | -4.6% (inactive) |
| Cc1ccc2nc(NC(=O)CN(C)S(=O)(=O)c3cccc4nsnc34)sc2c1 | 18.1% (active) | 9.1% (active) | -15.1% (inactive) | 24.2% | 9.1% | -4.27% (inactive) | -4.29% (inactive) |
| CCOc1ccc(NC(=O)c2ccncc2)cc1 | 112% (inactive) | 99.9% (inactive) | 11.4% (inactive) | 88.5% | 99.9% | -2.89% (inactive) | -0.63% (inactive) |
| COc1cccc(Oc2ccc(N)cc2)c1 | 74.9% (inactive) | 74.8% (inactive) | -6.83% (inactive) | 81.7% | 74.8% | 0% (inactive) | -3.33% (inactive) |
| CC1(C)NC(=O)N(CN2C(=O)NC(C)(C)C2=O)C1=O | 99.6% (inactive) | 102% (inactive) | 11.1% (inactive) | 90.8% | 102% | -3.33% (inactive) | -1.11% (inactive) |
| CCN(C(=O)c1c(-c2ccccc2)noc1C)c1ccccc1 | 100% (inactive) | 93.8% (inactive) | 9.52% (inactive) | 84.3% | 93.8% | -1.18% (inactive) | 14.9% (inactive) |
| Cc1cccc(NC(=O)CN(C)S(=O)(=O)c2ccccc2)n1 | 107% (inactive) | 95.2% (inactive) | 9.79% (inactive) | 85.4% | 95.2% | -6.18% (inactive) | 2.54% (inactive) |
| O=C(CN1CCN(c2ncc(C(F)(F)F)cc2Cl)CC1)Nc1ccc2c(c1)OCO2 | 85.7% (inactive) | 93.2% (inactive) | 0.28% (inactive) | 92.9% | 93.2% | 0.65% (inactive) | -4.29% (inactive) |
| O=C1CNCc2[nH]c3ccccc3c2N1c1ccccc1 | 94.2% (inactive) | 94.8% (inactive) | -1.22% (inactive) | 96% | 94.8% | -3.95% (inactive) | 1.27% (inactive) |
| CSC1CCCCC1(O)CSc1nc2c(cc1C#N)CCCC2 (stereo not given) | 75.4% (inactive) | 92.6% (inactive) | -2.66% (inactive) | 95.2% | 92.6% | -0.66% (inactive) | -1.9% (inactive) |
| O=C(CCCn1c(=O)c2sccc2n(CC(=O)NCc2ccco2)c1=O)NCc1ccco1 | 90.4% (inactive) | 100% (inactive) | 20% (inactive) | 80% | 100% | -2.86% (inactive) | 2.54% (inactive) |
| c1ccc(CCc2nn3c(Cn4cnc5ccccc54)nnc3s2)cc1 | 75.8% (inactive) | 81.8% (inactive) | -3.56% (inactive) | 85.4% | 81.8% | -1.18% (inactive) | 11.4% (inactive) |
| CC(C)(C)NC(=O)CN(C(=O)CS(=O)CC(=O)Nc1ccc(F)cc1)c1ccc(Cl)cc1 (stereo not given) | 95.2% (inactive) | 98.9% (inactive) | 10.3% (inactive) | 88.6% | 98.9% | -4.53% (inactive) | 21.9% (inactive) |
| O=c1c2ccccc2c(C=Nc2ccc(Cl)cn2)c(O)n1-c1cc(Cl)ccc1N1CCOCC1 | 91.7% (inactive) | 89.1% (inactive) | 7.31% (inactive) | 81.8% | 89.1% | -0.65% (inactive) | -3.49% (inactive) |
| CCN(c1ccccc1)S(=O)(=O)c1ccc(F)cc1C | 86.5% (inactive) | 90.4% (inactive) | 7.2% (inactive) | 83.2% | 90.4% | -1.04% (inactive) | -5.71% (inactive) |
| CCOC(=O)c1cccc(NC(=O)CCn2nnc3ccccc32)c1 | 89.9% (inactive) | 98.6% (inactive) | 9.72% (inactive) | 88.9% | 98.6% | -2.5% (inactive) | 0.48% (inactive) |
| CCCCC(CC)Cn1c2nc3ccccc3nc2c2c(=N)oc(C)nc21 (stereo not given) | 3.36% (active) | 1.91% (active) | -0.33% (inactive) | 2.24% | 1.91% | -2.63% (inactive) | 1.59% (inactive) |
| Cc1c(O)c(CN2CCCCC2)cc2c3c(c(=O)oc12)CCC3 | 103% (inactive) | 82.2% (inactive) | -0.59% (inactive) | 82.8% | 82.2% | -6.84% (inactive) | 5.08% (inactive) |
| CN(CC(=O)N1CCN(c2ccccn2)CC1)S(=O)(=O)c1ccc2ccccc2c1 | 81.5% (inactive) | 89% (inactive) | 9.23% (inactive) | 79.8% | 89% | -2.63% (inactive) | -3.33% (inactive) |
| CCN(CC)C(=O)CSc1nnc(-c2cc(OC)cc(OC)c2)o1 | 84.1% (inactive) | 93.9% (inactive) | 2.03% (inactive) | 91.9% | 93.9% | -5.87% (inactive) | 2.7% (inactive) |
